Variants at the floor of the assay were thinned out.

The chains are these.
B1: tRNA (parent)
chain: GUUCCGUUGGCGUAAUGGUAACGCGUCUCCCUCCUAAGGAGAAGACUGCGGGUUCGAGUCCCGUACGGAACG

Variants of B1 are the subject of the data set. In words: yeast fitness relative to wild type (ratio to wild type); higher = fitter; tRNA-Arg(CCU), competitive growth, 37 C, YPD. The method in brief: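 The tRNA-Arg(CCU) gene variants were made by chemical synthesis with a 3% per-site mutation rate at 69 sites and inserted at the native genomic locus of Saccharomyces cerevisiae. After pooling, the strains were competed in YPD at 37°C for 24 hours in six parallel replicates. Gene amplicons from the start population and each end population were read by 100-nucleotide paired-end sequencing, and Darwinian fitness relative to wild type was taken from genotype frequency changes. Genotypes needed ≥ 100 starting reads, and estimates < 0.5 were set to 0.5.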
Regarding GUUCUGUUGGCGAAAUGGUAACGCGUCUCCCUCCUAAGGAGAAGACUGCGGGUUCGAGUCCAGUACGGAACG, the yeast fitness was 0.546.

For GUUCUGUUGGCGGAAUGGUAACGCGUCUCCCUACUACGGAGAAGACUGCGGGUUCGAGUCUCGUACGGAACG, the yeast fitness was ≤ 0.5.

GUUCUGUUGGCGCAAUGGUCACGCGUCUCCCUCCUGAGGAGAAGACUGCGGCUUCGAGUCCCGUACGGAACG: the yeast fitness was ≤ 0.5.

For the variant GUUCUGUUGGCGUAAGGGUAACGCGUCUCCCUCCUAAGGAGAAGACUGCGGGUUCGGGUCCGGUAUGGAACG, the yeast fitness was ≤ 0.5.

For GUUCUGUUGGCGUAACGGUAACGCGUCUCCCUCCUAAGGGGAGGACUGCGGGUUCGAGUCCCGUACCGAACG, the yeast fitness is ≤ 0.5.

For GUUCUGUUGGCGGAAUGGUAACGCGUCUCCCUCCUAAGGAGAAGACUGCGGGUUUGAGUCCCGUACCGAACG, the yeast fitness is ≤ 0.5.

Consider GUUCUGUCGGCGUAAUGGUAACGCGUCUCCCUCCUGAGGAGAAGACUGCGGGUUCGAGUACCGUACGGAACG, for which the yeast fitness is ≤ 0.5.

With GUUCUGUUGGCGCAAUGGUAACGGGCCUCCCUCCUAGGGAGAAGACUGCGGGUGCGAGUCCCGUACGGAACG, the yeast fitness is ≤ 0.5.

In the case of GUUCUGUCGGCGUAAUGGUAACGCGUCUCCCUCCUGAGGGGAAGACUGCGGGUUCGAGUACCGUACGGAACG, the yeast fitness was ≤ 0.5.

As to GUUCUGUUGGCGCACUGGUAACGCGUCUCCCUCCUAAGGAGAAGACUGCGGGUUCGAGUCCCGUACGGAACG, the yeast fitness is ≤ 0.5.

Take GUUCUGUUGGCGUAACGGUAACGCGUCUCCCUCCUAAGGAGAAGACUGCGGGUUCGAGUCCCGUACGGCACG: the yeast fitness is 0.671.

For the variant GUUCUGUUGGCGUAAGGGUAACGCGUCUCCCUCCUAAGGAGAAGACUGCGGGUUCGAGUCCCGUCCGGAACG, the yeast fitness came out at 0.612.

Consider GUUCUGUUGGCGUAAAGGUAACGCGUCUCCCUCAUAAGGAGAAGACUGCGGGUUCGAGUCCCAUACGGAACG, for which the yeast fitness is ≤ 0.5.

On to GUUCUGUUGGCGUAAAGGUAACGCGUCUCCCUCCUAAGGAGAAGAAUGCGGGUUCGAGUCCCGUACGGAACG, for which the yeast fitness turned out to be 1.07.

In the case of GUUCUGUUGGCGGAAUGGUAACGCGUUUACCUCCUUAGGCGAAGACUGCGGCUUCGAGUCCCGUACGGAACG, the yeast fitness is ≤ 0.5.

As to GUUCUGUCGGCGUAAUGGUGACGCGUCUCACUCCUAAGGAGAAGACUGCGGGUUCGAGUCUCGUACGGAACG, the yeast fitness is 0.544.

Regarding GUUCUGUUGGCGUAAAGGUAACACGUCUCCCUCCUAAGGAGAAGACUGUGGGUUCGAGUCCCGUACGGAACG, the yeast fitness was ≤ 0.5.

On to GUUCUGUUGGCGGAAUGGUAAAGCGUCUUCAUCCUAAGGAGAAGACUGCGGGUUCGAGACCUGUACGGAACG, for which the yeast fitness is ≤ 0.5.

Turning to GUUCUGUUGGCGGAAUGGUAACGCGUCUCCCUACUACGGAGAAGACUGCGGCUUCGAGUCCCGUACGGAACG, the yeast fitness was ≤ 0.5.

On to GUUCUGUUGGCGGAAUGGUAACGCGUCUCCCUCCUAAGGAGAAGACUGCGGGUUCGCGUCCCGUACGGAACG, for which the yeast fitness came out at 0.755.

As for GUUCUGUCGGCGUAAUGGUAACGCGUCUCCCUCCUAAGGAGAUGACUGCGGGUUCGAGUCCCGUACGGAACG, the yeast fitness amounted to 0.703.

Take GUUCUGUUGGCGUAAAGGUAACGCGUCUCCCUCCUAAGGAGAAGACUGCGGGUUCGAGUCCCGUACGGAACG: the yeast fitness worked out at 0.882.

Turning to GUUCUGUUGGCGUAAUGGAAACGCGUCUCCCUCCUAAGGCGAAGACUGGGGGUUGGAGUCCCGUACGGUACG, the yeast fitness is ≤ 0.5.

On to GUUCUGUUGGCGUAAGGGUAACGCGUCUCCCUCUUAAGGGGAGGACUGCGGGUUCGAGUCCAGUACGGCACG, for which the yeast fitness was determined as 0.565.

As for GUUCUGUUGGCGUAAGGGUAACGCGUCUCCCUCCUAAGGAGAAGACUGCGGGUUCGAGUCCCGCACGGAACG, the yeast fitness came to 0.932.

Regarding GUUCUGUUGGCGAAAUGGUAAUGCGUCUCACUCCUAGGGACAAGAGUGCGGGUUCGAGUCCCGUACGGAACG, the yeast fitness was ≤ 0.5.

Take GUUCUGUUGGCGUAAGGGUAACGCGUCUCCCUCCUAAGGAGAAGACUGCGGGUUCGACUCCCGUACGGAACG: the yeast fitness came out at 0.576.

GUUCUGUUGGCGAAGUGGUAACGCGUCUCCCUCCUAAGGAGAAGACUGCCGGUUCGGGUCCCGUACGGAACG: the yeast fitness was determined as 0.536.

For GUUCUGUUGGCGUAAAGGUAACGCGUCUCCCUCAUAAGGAGAAGACUGCGGGUUCGAGUCCCGUACGGAACG, the yeast fitness is ≤ 0.5.

Take GUUCUGUCGGCGUAAUCGUAACGCGUCUCCAUCCUAAGGAGAAGACUGCGGGUUCGAGUCCCGUACGAAACG: the yeast fitness was ≤ 0.5.

Turning to GUUCUGUUGGCGUAACGGUAACGCGUCUCCCUCCUGAGGAGAAGACUGCGGGUUCGAGUCCCGUACGGAACG, the yeast fitness is 0.73.

GUUCUGUUGGCGUAAAGGUAACGCGUCUCCCUCCUAAAGAGGAGACUGCGGGUUCGAGUCCCGUACGGAACG: the yeast fitness is ≤ 0.5.

GUUCUGUAGGCGUAAUGGUAACGCGUCUCCCUCCUAAGGAGAAGAAUGCGGGUUCGAGUCCCGUACGGAACG: the yeast fitness was ≤ 0.5.

With GUUCUGUUGGCGCAAUGGUAACGCGACUCCCUCCUAAGGAGAAGACUGCGGGUUCGAGUCCCGUACGGAACG, the yeast fitness was 0.722.

GUUCUGUUGGCGUAACGGUAACGUGUCUCCCUCCUAAGGAGCAGACUGCGGGUUCGUGUCCCGUACGGAACG: the yeast fitness is ≤ 0.5.

As to GUUCUGUUGGCGAAAUGGUAACGCGUCUGCAUCCUAAGGAGAAGACUGCGGGUUCGAGUCUCGUACGGAACG, the yeast fitness was ≤ 0.5.

Turning to GUUCUGUUGGCGCAAUGGUUACGCGUCUCCCUCCUACGGAGAACACUGCGGGUUCGAGUCCCGUACGGAACG, the yeast fitness was ≤ 0.5.
